Measurements collected from several papers.
Compare with care: the assays were run in different laboratories.
Target: Serine/threonine-protein kinase D3 (PRKD3, Homo sapiens, UniProt O94806)
One construct used (O94806 1-890): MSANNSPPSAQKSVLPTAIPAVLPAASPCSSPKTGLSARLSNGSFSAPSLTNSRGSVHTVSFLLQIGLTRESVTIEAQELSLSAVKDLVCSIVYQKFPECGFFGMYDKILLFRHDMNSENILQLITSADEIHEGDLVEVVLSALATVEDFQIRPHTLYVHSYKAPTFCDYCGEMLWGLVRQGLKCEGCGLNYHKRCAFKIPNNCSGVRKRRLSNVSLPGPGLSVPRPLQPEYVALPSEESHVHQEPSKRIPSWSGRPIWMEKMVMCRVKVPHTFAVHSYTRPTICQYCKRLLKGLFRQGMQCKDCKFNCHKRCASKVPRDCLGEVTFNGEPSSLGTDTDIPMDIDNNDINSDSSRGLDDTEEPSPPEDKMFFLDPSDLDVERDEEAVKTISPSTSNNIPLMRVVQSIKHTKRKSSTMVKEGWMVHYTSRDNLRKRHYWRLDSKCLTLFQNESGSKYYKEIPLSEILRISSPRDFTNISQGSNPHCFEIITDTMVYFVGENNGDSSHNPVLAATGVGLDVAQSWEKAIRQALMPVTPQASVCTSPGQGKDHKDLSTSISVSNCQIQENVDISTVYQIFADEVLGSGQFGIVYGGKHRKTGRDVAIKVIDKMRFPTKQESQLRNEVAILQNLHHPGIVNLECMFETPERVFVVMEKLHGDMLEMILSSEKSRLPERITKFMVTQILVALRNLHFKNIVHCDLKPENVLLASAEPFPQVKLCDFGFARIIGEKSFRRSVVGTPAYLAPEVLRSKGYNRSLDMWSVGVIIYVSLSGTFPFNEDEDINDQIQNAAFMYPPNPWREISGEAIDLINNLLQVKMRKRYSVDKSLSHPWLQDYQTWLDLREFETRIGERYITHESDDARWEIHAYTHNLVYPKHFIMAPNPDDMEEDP

Compound	test	system	conditions	endpoint	value
CNc1cc(Oc2cc(C(=O)Nc3cc(N4CCN(C)CC4)cc(C(F)(F)F)c3)ccc2C)ncn1	target engagement in cells, inhibitor, chemoproteomics	Huh-7	1 µM	inhibition	-19.8%
Cn1c2c(Cl)c(Cl)ccc2c2cc(N)[nH]c(=O)c21	thermal stability, DSF	–	10 µM	ΔTm	1 °C
COc1cc(Nc2c(C#N)cnc3cc(OCCCN4CCN(C)CC4)c(OC)cc23)c(Cl)cc1Cl	cell-free assay	–	0.5 µM	remaining signal	42.2%
CCCCN(CCCC)C(=O)CN1C[C@@H](c2cc(OC)c3c(c2)OCO3)[C@H](C(=O)O)[C@H]1CC(C)(C)CCC	cell-free assay, competition with immobilised ligand	–	1 µM	remaining binding	100%
CNc1cccc2cc(C(=O)Nc3ccc(C(=O)O)cc3)c(=O)[nH]c12	enzyme activity, inhibitor	–	10 µM	inhibition	-1%
O=C(O)c1cc(-c2ccc(C3CCNCC3)cc2)c2ccc(-c3ccc(C(F)(F)F)cc3)cc2c1	cell-free assay, competition with immobilised ligand	–	1 µM	remaining binding	100%
CC(C)(C)c1nc2c(s1)c1nc(N)ncc1c1ccc(NS(=O)(=O)c3c(F)cccc3F)c(F)c12	enzyme activity, inhibitor, radiometric	–	1 µM	remaining activity	98%
Nc1ncnc2occ(-c3ccc(NC(=O)Nc4cc(C(F)(F)F)ccc4F)cc3)c12	cell-free assay, inhibitor	–	20 µM	remaining signal	42%
Cc1nc(Cc2cccc(C(F)(F)F)c2)sc1-c1ccc(C(N)=O)nc1	cell-free assay, competition with immobilised ligand	–	1 µM	remaining binding	97%
c1ccc(CNc2nc(N3CCOc4ccccc43)nc3c2CCCC3)cc1	target engagement in cells, inhibitor, chemoproteomics	–	20 mM	inhibition	2.8%
COc1cc(Cl)c(C(=O)N[C@@H](CN[C@H]2CC[C@@H](N)CC2)Cc2ccc(C#N)cc2)cc1-c1ccc(CN[C@H](C)c2ccc(C)cc2)o1	enzyme activity, inhibitor	–	1 µM	remaining activity	93%
COCCOc1nc(-c2ccc(Cl)nc2)nc2c1CN(C(=O)c1ncn3ccccc13)CC2	cell-free assay, competition with immobilised ligand	–	0.1 µM	remaining binding	94%
Cc1sc(C(=O)NC2COC2)cc1-n1cc(NC(=O)Nc2c(F)cccc2Cl)cn1	enzyme activity, inhibitor	–	10 µM	remaining activity	105%
N#CC1c2c([nH]c3c(Cl)c(Cl)ccc23)C(=O)NC12CCCCC2 (racemic)	thermal stability, DSF	–	10 µM	ΔTm	0.9 °C
CSc1cccnc1N1CCN(Cc2nc3ccccc3[nH]2)CC1	cell-free assay, competition with immobilised ligand	–	1 µM	remaining binding	100%
Cn1c2c(c3ccc(Cl)c(Cl)c31)C(C#N)C1(CCNCC1)NC2=O (racemic)	thermal stability, DSF	–	10 µM	ΔTm	2.9 °C
N#CCCc1ccc2c(c1)-c1[nH]c3ccc([N+](=O)[O-])cc3c1CC(=O)N2	cell-free assay	–	0.5 µM	remaining signal	84%
O=C(NC[C@@H]1[C@H]2CN(C(=O)OCc3cc(C(F)(F)F)cc(C(F)(F)F)c3)C[C@@H]12)c1ccc2[nH]nnc2c1	cell-free assay, competition with immobilised ligand	–	1 µM	remaining binding	83%
Cn1c2c(Cl)c(Cl)ccc2c2cc[nH]c(=O)c21	thermal stability, DSF	–	10 µM	ΔTm	2.2 °C
CC(C)(O)c1cncc(-c2nc3ccc(F)cc3n2C2CC2)c1	cell-free assay, competition with immobilised ligand	–	1 µM	remaining binding	100%
COc1cc2c(Nc3ccc(Br)cc3F)ncnc2cc1OCC1CCN(C)CC1	cell-free assay	–	0.5 µM	remaining signal	91.7%
CC(C)(O)[C@H]1CC[C@H](Nc2ccc3ncc(-c4cccc(C(F)(F)F)c4)n3n2)CC1	enzyme activity, inhibitor	–	1 µM	remaining activity	91.2%
COc1cc2ncnc(Nc3ccc(Oc4ccccc4)c(C)c3C)c2cc1OC	enzyme activity, inhibitor	–	1 µM	inhibition	8%
